The subject of assay [1] is Canis familiaris. The assay is described as follows: Increase in cardiac force in dog at 75 ug/kg intravenous dose. The class given is functional, Canis lupus familiaris.
For assay [2], the species on record is Canis familiaris. The assay is described as follows: 50% increase in cardiac force in dog by id dose. The class given is functional. As to conditions: Canis lupus familiaris, Heart. Summed up:
(§1)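 Anesthetized dogs; the value is the dose, given iv or intraduodenally, that raises cardiac force by 50%.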

In assay [3] the test system is Canis familiaris. The assay is described as follows: 50% increase in cardiac force in dog by intravenous dose. In kind it is functional. As to conditions: Canis lupus familiaris, Heart. Summed up:
as §1

For five molecules, Change and ED50 results are on record in ChEMBL document CHEMBL1126015, “Heteroatom analogues of bemoradan: chemistry and cardiotonic activity of 1,4-benzothiazinylpyridazinones” (J Med Chem, 1992).

For `O=C1CCC(c2ccc3c(c2)SCC(=O)N3)=NN1`, the Change with Canis familiaris [1] was 62%. Still for that read-out and setting: the figure for `CN1C(=O)CS(=O)(=O)c2cc(C3=NNC(=O)CC3)ccc21` is 20%; for `CN1C(=O)C[S+]([O-])c2cc(C3=NNC(=O)CC3)ccc21` (stereo unspecified) it is -3%.

Regarding `CN1C(=O)CSc2cc(C3=NNC(=O)CC3)ccc21`, in the assay on Canis familiaris [1], the Change amounted to 38%.

One may read the ED50 as the midpoint of the dose-response relation. A higher ED50 goes with weaker potency. Regarding `CC1CC(=O)NN=C1c1ccc2c(c1)OCC(=O)N2` (stereo unspecified) [BEMORADAN], the median effective dose (ED50) in the assay filed under Canis familiaris [2] came out at 10 µg/kg; in the assay with Canis familiaris [3], 5.4 µg/kg.
